# E-sel inducer: induces E-selectin expression in human endothelial cells; 260,000 tested, 0.37% active; AID 686992; P16581; activation, % at 7.58 µM; HUVEC E-selectin immunofluorescence imaging; normalized: neutral wells 0, TNF-alpha wells 100;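 active = mean E-selectin-positive cell signal at least 10% of the positive control, reached in at least 60% of replicates, without over 20% cell loss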
# Target sequence (P16581 whole entry, looked up): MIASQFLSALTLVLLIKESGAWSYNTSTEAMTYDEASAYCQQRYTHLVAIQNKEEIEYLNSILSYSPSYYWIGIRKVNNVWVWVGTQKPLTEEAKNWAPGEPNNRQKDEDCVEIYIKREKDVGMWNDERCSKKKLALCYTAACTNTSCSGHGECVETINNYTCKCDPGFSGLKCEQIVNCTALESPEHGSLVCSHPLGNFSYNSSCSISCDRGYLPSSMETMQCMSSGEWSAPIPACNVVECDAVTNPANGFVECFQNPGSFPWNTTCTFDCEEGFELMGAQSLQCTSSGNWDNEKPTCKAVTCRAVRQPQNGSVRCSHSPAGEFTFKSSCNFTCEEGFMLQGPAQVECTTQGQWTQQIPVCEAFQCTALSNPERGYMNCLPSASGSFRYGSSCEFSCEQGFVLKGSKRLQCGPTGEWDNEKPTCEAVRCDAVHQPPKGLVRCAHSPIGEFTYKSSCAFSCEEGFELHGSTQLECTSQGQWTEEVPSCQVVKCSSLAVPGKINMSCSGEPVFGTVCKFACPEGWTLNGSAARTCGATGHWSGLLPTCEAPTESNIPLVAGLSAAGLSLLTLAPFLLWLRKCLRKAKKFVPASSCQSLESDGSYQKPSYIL
#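 Read-out: % PE-positive cells | Test system: HUVEC | Doses: One compound dose added by pin transfer | Buffer or medium: EGM-2 over gelatin coat | Signal: Immunofluorescence imaging | Benchmarks: TNF-alpha, DMSO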
# Ecoli rRNA inh: inhibitors of bacterial rRNA selective over humanized ribosomes; E. coli WT GFP vs humanized-ribosome RFP mutants, fluorescence, 24 h; stronger effect = lower value; DMSO median 0, no signal -100; GFP signal change (wild-type ribosome), % (concentration not given with the values); 350,000 tested, 1.6% active; AID 720706;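 active = significant combined selectivity score with lowered wild-type GFP, culture density cut under 30%, mutant RFP and density less affected; inactive = any of these conditions unmet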
# PglD inh: PglD (C. jejuni) enzyme inhibition. purified PglD enzyme, DTNB colorimetric CoA detection. inhibition, % at 12.5 µM. 360,000 tested, 0.098% active. AID 602405; in the data active = inhibition above about 16%, passing the limit was not always enough
# RAD52 anneal inh: inhibitors of human RAD52 DNA annealing. P43351. recombinant RAD52 DNA annealing, FRET fluorescence. inhibition, % at 18.7 µM. 360,000 tested, 0.46% active. AID 651710;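 active = every replicate showing at least 50% inhibition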
# XiGFP reactiv: X-chromosome reactivation activator. XiGFP mouse fibroblasts, % GFP-positive cells imaging, 3 d; cells co-treated with 5-aza-dC sensitizer; scaled so ellipticine positive control = 100%. activation, % at 7.58 µM. 360,000 tested, 0.055% active;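 active = mean normalized replicate activation at least 10% and every replicate at or above 10%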;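 also: 0% = median of on-plate neutral control wells and 100% = ellipticine 6 µM median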
#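 Material: SV40-immortalized XiGFP fibroblast cells, line 68-5-11 | Buffer or medium: DMEM containing 5-aza-dC | Dosing: One concentration, pinned | Times: 3 d treatment, 15 min room-temperature fixation | Controls: Ellipticine 6 µM positive control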
# RAD54 branch: blocks human RAD54 Holliday junction branch migration; Q92698; FAM/BHQ fluorescence; inhibition, % at 10.4 µM; 360,000 tested, 0.14% active;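 active = mean normalized replicate activity at least 40 and at least half of replicates scoring 40 or more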;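 also: 0% = median of neutral control wells and 100% = median of positive control wells; inhibitors cause a drop in the FAM fluorescence signal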
# * hit, by the source's call; . = no result shown. Shown are actives, neighbours in structure and some others; about 2% of the full set was active somewhere.
SMILES,E-sel inducer,Ecoli rRNA inh,PglD inh,RAD52 anneal inh,XiGFP reactiv,RAD54 branch
O=C(c1ccncc1)N1CC(=O)N2[C@H](C1)[C@@H](c1ccc(-c3ccccc3)cc1)[C@@H]2CO,0,3,.,-1,0,.
CC(C)COCc1ccc(O)c2ncccc12,.,-35*,.,-2,0,.
Cc1cc(C)c2nc(NC(=O)c3ccc4c(=O)n5c(nc4c3)CCCCC5)sc2c1,35*,-2,.,-7,0,.
COc1ccc2nc(/N=C\N(C)C)sc2c1,.,.,6,.,.,2
COc1ccccc1-c1cn(CC[C@@H]2CC[C@@H](NC(=O)c3ccccc3F)[C@@H](CO)O2)nn1,0,-6,3,-3,2,-3
COc1cccc(/C=C/C(=O)OCC(=O)N2c3ccccc3CC2C)c1 (stereo unspecified),0,-18*,0,-18,0,-8
C[C@@H]1CN([C@@H](C)CO)S(=O)(=O)c2ccc(C#Cc3ccccc3)cc2O[C@@H]1CN(C)CC1CC1,131*,2,4,-9,0,-7
NC(=O)c1ccsc1NC(=O)COC(=O)c1ccc(Cl)cc1,4,2,5,-18,0,-7
CCC(=O)N1CC2(CCN(Cc3cccnc3)CC2)c2c(n(C)c3cc(OC)ccc23)[C@H]1CO,0,2,.,-1,0,.
Cn1nnc2cc(NC(=O)Nc3ccccc3F)ccc21,.,-4,1,1,0,5
O=[N+]([O-])c1ccc(-c2cn(-c3ccc(Cl)cc3)cn2)cc1,0,-2,.,-44,0,.
CCOC(=O)Nc1ccc(C(=O)/C=C/c2ccccc2)cc1,.,-26*,-3,-2,0,2
CCC(C)NCCOc1ccc(C(C)(C)c2ccccc2)cc1 (stereo unspecified),4,-53*,1,17,0,12
CCn1c(CNc2ccc(Cl)cc2)nnc1SCC#N,56*,2,.,-1,1,.
CN(Cc1ccc(F)cc1)C(=O)CCc1nnc(-c2ccccc2)o1,0,-5,.,-5,0,.
COc1ccc2[nH]cc(C(=O)NCCc3ccccc3)c(=O)c2c1,0,-21*,8,-2,0,5
COc1ccc(-c2nnc(NC(=O)c3ccccc3C)o2)cc1,0,-40,.,3,0,-5
C[C@@H]1CCCCO[C@@H](CN(C)C(=O)Nc2ccc3c(c2)OCO3)[C@@H](C)CN([C@H](C)CO)C(=O)c2cc(NS(=O)(=O)c3cn(C)cn3)ccc2O1,0,1,5,15,-1,-14
COc1ccc(S(=O)(=O)CCC(=O)N2c3ccccc3CC2C)cc1 (stereo unspecified),.,.,4,.,.,27
COc1ccc(C(=O)c2cc([N+](=O)[O-])ccc2N2CCOCC2)cc1,5,-19*,.,-15,2,.
O=C(Cc1ccc(Br)cc1)Nc1cccc(S(=O)(=O)N2CCOCC2)c1,.,-30*,-3,0,0,2
COc1ccc(S(=O)(=O)Nc2cccc3c2O[C@H](CN(C)C(=O)Nc2c(C)noc2C)[C@H](C)CN([C@H](C)CO)C3=O)cc1,96*,-4,2,4,0,-3
CCN1CCN(C2=C(NS(=O)(=O)c3ccc(C)cc3)C(=O)c3ccccc3C2=O)CC1,.,-18*,-3,-24,0,-5
COc1ccc(-[n+]2c(C)cc(/C=C3\Sc4ccccc4N3C)cc2C)cc1,.,45,.,-258,179*,.
CCn1c(NCCO)nc2c(c1=O)C(C)(CC)Cc1ccccc1-2 (stereo unspecified),0,-28*,.,-18,0,.
Cc1cc(NCCCn2ccnc2)n2ncc(-c3ccc(Cl)cc3)c2n1,.,.,8,.,.,7
CCN(CC)c1ccc(C(=S)NC2CCCCC2)cc1,1,-21*,-3,-12,0,5
CC(C)NC(=O)N(C)C[C@H]1Oc2c(NS(=O)(=O)c3ccc(Cl)cc3)cccc2C(=O)N([C@@H](C)CO)C[C@@H]1C,.,-3,1,0,-1,9
C[C@@H]1CN([C@H](C)CO)C(=O)Cc2cc(NC(=O)Nc3ccc4c(c3)OCO4)ccc2O[C@H]1CN(C)Cc1ccc(Cl)c(Cl)c1,300*,2,-2,2,0,-1

# Screening results: PubChem, Broad Institute
